Laboratory results from ChEMBL document CHEMBL1123644, “Potential antitumor agents. 53. Synthesis, DNA binding properties, and biological activity of perimidines designed as "minimal" DNA-intercalating agents” (J Med Chem, 1987).
Activity calls are given as the source filed them. The rule behind the calls is not given here.

Key:
L1210 = test: In vitro growth inhibition of murine leukemia L1210 cells after 40 hours exposure.; format: functional, cell-based; conditions: Mus musculus, L1210, 40 h
P388 [1] = test: Percent increase in life span of drug treated tumor( P388 leukemia cells)-bearing animal compared to that of untreated tumor bearing control when treated at optimal dose; Compound inactive at all dose levels up to toxic ones; format: functional; conditions: Mus musculus
Nucleic Acid [2] = test: The compound was tested for DNA (from Escherichia coli plasmid pNZ116 ) binding constant to poly[d(A-T)] determined by ethidium bromide displacement; format: nucleic-acid assay
How it was run: (§1)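 Binding constants to poly[d(A-T)] and poly[d(G-C)] were determined by ethidium bromide displacement.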

Nucleic Acid [3] = test: The compound was tested for DNA (from Escherichia coli plasmid pNZ116 ) binding constant to poly[d(G-C)] determined by ethidium bromide displacement; format: nucleic-acid assay; how it was run: as §1
P388 [4] = test: Optimal dose administered intraperitoneally as a solution in 0.1 mL of 30% v/v ethanol-water on days 1,5 and 9 after intraperitoneal inoculation of 10 e6 P388 leukemia cells; format: functional, Mus musculus
[5] = The pKa value spectrophotometrically in water at 25 degree Centigrade; format: physicochemical
P388 [6] = test: Optimal dose administered intraperitoneally as a solution in 0.1 mL of 30% v/v ethanol-water on days 1,5 and 9 after intraperitoneal inoculation of 10 e6 P388 leukemia cells; ND means no data; format: functional, Mus musculus
P388 [7] = test: Percent increase in life span of drug treated tumor( P388 leukemia cells)-bearing animal compared to that of untreated tumor bearing control when treated at optimal dose; format: functional, Mus musculus
P388 [8] = test: Percent increase in life span of drug treated tumor( P388 leukemia cells)-bearing animal compared to that of untreated tumor bearing control when treated at optimal dose; NA means not active compound inactive at all dose levels up to toxic ones; format: functional; conditions: Mus musculus
P388 [9] = test: Percent increase in life span of drug treated tumor( P388 leukemia cells)-bearing animal compared to that of untreated tumor bearing control when treated at optimal dose; NA means not active; format: functional; conditions: Mus musculus

CCN(CC)CCNC(=O)C1=Nc2cccc3cccc(c23)N1
IC50 (L1210): 1100 nM

CN(C)CCN1C=Nc2cccc3cccc1c23
ILS (P388 [1]): inactive
IC50 (L1210): 20000 nM
Log K (Nucleic Acid [2]): 5.17
Log K (Nucleic Acid [3]): 5.31
OD (P388 [4]): 150 mg/kg/day
pKa [5]: 4.64

CN(C)CCNC1=Nc2cccc3cccc(c23)N1
ILS (P388 [1]): inactive
IC50 (L1210): 2500 nM
Log K (Nucleic Acid [2]): 5.77
Log K (Nucleic Acid [3]): 5.9
OD (P388 [4]): 65 mg/kg/day

CN(C)CCN1C(=O)c2cccc3cccc(c23)C1=O
OD (P388 [6]): 150 mg/kg/day
ILS (P388 [7]): 31%
IC50 (L1210): 1600 nM
Log K (Nucleic Acid [2]): 5.46
Log K (Nucleic Acid [3]): 5.87

CN(C)CCCSC1=Nc2cccc3cccc(c23)N1
IC50 (L1210): 5700 nM

CN(C)CCCCNC(=O)C1=Nc2cccc3cccc(c23)N1
IC50 (L1210): 1500 nM

CN(C)CCNC(=O)C1=Nc2cccc3cccc(c23)N1
ILS (P388 [1]): inactive
IC50 (L1210): 440 nM
Log K (Nucleic Acid [2]): 6.51
Log K (Nucleic Acid [3]): 6.51
OD (P388 [4]): 150 mg/kg/day
pKa [5]: 1.74

O=C(NCCN1CCCCC1)C1=Nc2cccc3cccc(c23)N1
IC50 (L1210): 1300 nM

O=C(NCCN1CCOCC1)C1=Nc2cccc3cccc(c23)N1
IC50 (L1210): 14100 nM

CN(C)CCCNC(=O)C1=Nc2cccc3cccc(c23)N1
IC50 (L1210): 870 nM

CN(C)CCCCN1C(=O)c2cccc3cccc(c23)C1=O
IC50 (L1210): 1900 nM

CN(C)CCCNC(=O)CC1=Nc2cccc3cccc(c23)N1
IC50 (L1210): > 21000 nM

CN(C)CCNC(=O)C1=Nc2cccc3cncc(c23)N1
ILS (P388 [1]): inactive
IC50 (L1210): 21700 nM
Log K (Nucleic Acid [2]): 5.71
Log K (Nucleic Acid [3]): 5.88
OD (P388 [4]): 65 mg/kg/day

CN(C)CCSC1=Nc2cccc3cccc(c23)N1
ILS (P388 [1]): inactive
IC50 (L1210): 1800 nM
Log K (Nucleic Acid [2]): 5.78
Log K (Nucleic Acid [3]): 6.1
OD (P388 [4]): 150 mg/kg/day
pKa [5]: 2.66

CN(C)CCCNC1=Nc2cccc3cccc(c23)N1
IC50 (L1210): 4000 nM

CN(C)CCCN1C=Nc2cccc3cccc1c23
ILS (P388 [8]): inactive
IC50 (L1210): 15300 nM
OD (P388 [4]): 150 mg/kg/day
pKa [5]: 5.1

CN(C)CCCCN1C=Nc2cccc3cccc1c23
IC50 (L1210): 2200 nM
pKa [5]: 5.3

CN(C)CCNC(=O)CC1=Nc2cccc3cccc(c23)N1
ILS (P388 [9]): inactive
IC50 (L1210): 16700 nM
Log K (Nucleic Acid [2]): 5.74
Log K (Nucleic Acid [3]): 5.88
OD (P388 [4]): 65 mg/kg/day
